Most compounds without a hit are left out; they make up all but 1.9% or so of the library.
KLK7 zymogen act – activates the human kallikrein-7 zymogen | P49862 | purified proKLK7, EDANS-DABCYL substrate fluorescence; 100% is mature enzyme control, 0% vehicle | activation, % at 7 µM | actives 0.9% (n = 370,000) | AID 652039;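 active means activation above the mean of all tested compounds plus 3 SD, computed per campaign excluding outliers beyond control limits, cut at about 13% in these data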
Target sequence (P49862 whole entry, looked up): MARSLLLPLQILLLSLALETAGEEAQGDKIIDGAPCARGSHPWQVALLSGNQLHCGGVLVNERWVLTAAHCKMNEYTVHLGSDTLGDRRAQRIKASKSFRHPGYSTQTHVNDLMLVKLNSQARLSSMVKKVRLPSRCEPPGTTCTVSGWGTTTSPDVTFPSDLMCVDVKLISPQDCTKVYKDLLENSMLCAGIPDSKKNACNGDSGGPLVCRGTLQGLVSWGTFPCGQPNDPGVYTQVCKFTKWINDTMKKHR
Rce1 inhib – blocks yeast Ras-converting enzyme; Q03530; yeast membranes, quenched prenylated peptide cleavage fluorescence; calls only; actives 0.27% (n = 290,000);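 active means fall in fluorescence gain of 50% or more versus controls, with final raw signal at or below 3038400; inconclusive means same 50% fall but final raw signal above 3038400; inactive means fall in fluorescence gain under 50%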
Target sequence (Q03530 whole entry, looked up): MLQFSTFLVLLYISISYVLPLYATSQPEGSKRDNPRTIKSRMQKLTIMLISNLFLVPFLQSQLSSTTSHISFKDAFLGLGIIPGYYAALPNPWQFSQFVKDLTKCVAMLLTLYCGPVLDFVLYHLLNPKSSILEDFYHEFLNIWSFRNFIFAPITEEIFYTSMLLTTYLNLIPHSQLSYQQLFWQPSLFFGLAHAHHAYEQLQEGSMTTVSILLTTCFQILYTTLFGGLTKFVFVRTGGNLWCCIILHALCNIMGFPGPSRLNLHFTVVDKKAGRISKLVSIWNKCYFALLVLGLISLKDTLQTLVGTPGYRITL
Yeast superoxide – lowers age-related superoxide in aged yeast cells. S. cerevisiae aged cells, superoxide DHE fluorescence; hits give low values. AID 2690. superoxide response (% of plate mean), % at 10 µM. actives 0.18% (n = 330,000);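 active means superoxide response under a set limit, about three screen SD below normal, cut at about 65% in these data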;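 further: yeast aged for seven days with compound at 30 °C before DHE staining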
T cell modulator – T cell immune modulators affecting CD8 T cell-vesicle binding; 2C CD8+ T cell-vesicle binding, flow cytometry; hits give low values; response (vesicle binding), % at 7 µM; actives 0.068% (n = 330,000);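 active means response, share of CD8 T cells binding vesicles, and their 90th percentile fluorescence all below set limits, cut at about 80% in these data, passing the limit was not always enough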;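 further: values below 100% mean blocked vesicle binding to the CD8+ T cells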
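Also added: QL9-peptide-loaded Drosophila micro-vesicles bearing Ld, ICAM-1 and B7-1; Test system: purified 2C TCR transgenic mouse naive CD8+ T cells; Measured by: cytometric PE anti-B7-1 and Alexa647 anti-CD8 signals after 1% paraformaldehyde fixation; Timing: binding step 1.5 h, 37 °C, antibody labelling 20 min, ice.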
V-ATPase pH – yeast V-ATPase proton transport regulation by pHLuorin; S. cerevisiae, pHLuorin cytosolic pH fluorescence; response, % at 10 µM; actives 0.37% (n = 350,000); in the data active means response mostly above about 7.3%, no sharp cut-off; inactive means mostly below about 5.4%; further: actives read high
beta cell repl – MIN6 beta-cell proliferation induction; MIN6 cells proliferation, ATPlite luminescence, 48 h; cells starved in 0.2% serum; 100% = growth in 10% serum; proliferation, % at 10 µM; actives 0.29% (n = 330,000);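 active means compounds whose signal lies at least 3.5 SD above the mean of all wells on their plate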
KLK7 act conf – confirmation of human kallikrein-7 zymogen activators | purified proKLK7, EDANS-DABCYL substrate fluorescence; scaled: vehicle 0, mature enzyme 100 | actives 68% (n = 3,200) | shares compounds with KLK7 zymogen act | activation, % at 7 µM | AID 686949;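 active means activation, as change over the incubation, above the mean of all tested compounds plus 3 SD, cut at about 13% in these data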
EDANS interfere – optically interferes with EDANS-DABCYL signal, flagging KLK7 hits. shares compounds with KLK7 zymogen act. AID 686952. activation, % at 7 µM. EDANS-DABCYL substrate fluorescence interference, no enzyme, 4 h; solvent 0%, active enzyme control 100%. actives 80% (n = 3,200);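 active means activation above the all-compound mean plus 3 SD, ignoring values outside control-based bounds, cut at about 4.8% in these data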;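 further: value is the 4 h activation minus the activation read at time zero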
EDANS interf – counter-screen for kallikrein-7 activators: EDANS-DABCYL interference, dose response. shares compounds with KLK7 zymogen act. EDANS-DABCYL peptide fluorescence interference, no enzyme. actives 20% (n = 250). AID 720493. EC50, µM;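 active means compounds that raise the fluorescence signal in this interference counterscreen, with EC50 at or below 10 µM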;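 further: intact quenched peptide substrate alone read at 355 nm excitation and 520 nm emission; signal is fluorescence gain from T0 to T4 after four hours at room temperature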
Hits are given with their value; . = inactive; ? = inconclusive; / = no result given; + = active, no number.

SMILES | KLK7 zymogen act | Rce1 inhib | Yeast superoxide | T cell modulator | V-ATPase pH | beta cell repl | KLK7 act conf | EDANS interfere | others
COC(=O)[C@H](CC(C)C)N(CCc1cn(Cc2ccc(C)cc2)nn1)S(=O)(=O)c1ccccc1Br | . | / | / | / | / | / | / | /
Cc1noc(C(C)C)c1C(=O)Nc1ccc(-c2nnc3n2CCCCC3)cc1 | . | / | . | . | . | . | / | /
Cc1cc(N(C)C)nc(Nc2ccccc2)n1 | . | / | . | . | . | . | / | /
Cc1nn(-c2ccc(F)cc2)c2sc(C(=O)OC3CCOC3=O)cc12 (stereo unspecified) | 20 | . | . | . | . | . | 24 | 23
C[C@@H](NS(=O)(=O)c1c(F)cccc1F)c1ccccc1 | . | / | / | / | / | / | / | /
CS(=O)(=O)NN1C(=O)c2ccccc2NC1c1cccs1 (stereo unspecified) | 63.2 | . | . | . | . | . | . | 10.9
CCN1C=C(C(=O)OC)C(c2cccc(OC)c2OC)C(C(=O)OC)=C1 | 45.2 | . | . | . | . | . | 75.9 | 74.4
COc1ccc(NC(=O)CSc2nc(C)cc(=O)[nH]2)cc1OC | . | / | / | / | / | / | / | /
O=C1NC(c2ccc(Cl)cc2)Nc2ccccc21 (stereo unspecified) | . | . | . | . | . | . | / | /
COc1ccc2[nH]c(=O)cc(C(=O)O)c2c1 | 20 | . | . | . | . | . | 39 | 45
Cc1ccc2occ(/C=N/NC(=O)c3ccc(O)cc3)c(=O)c2c1 | 23 | . | . | . | . | . | 53 | 51
COc1ccc(NC(=O)Nc2ccccc2C(=O)N2CCCC2)cc1OC | . | / | / | / | / | / | / | /
CSc1ccc(/C=C/C(=O)OCC(=O)NC2CCS(=O)(=O)C2)cc1 (stereo unspecified) | 23.5 | / | . | . | . | . | 20.4 | 15.7 | EDANS interf=.
COc1cccc2sc(NNC(=O)C3=COCCO3)nc12 | . | . | . | . | . | . | / | /
O=C(CCc1c[nH]c2ccccc12)Nc1ccc(Nc2cccnc2)cc1 | . | / | / | / | / | / | / | /
CN(Cc1cccs1)C(=O)C1CC(=O)N(Cc2ccccc2)C1 (stereo unspecified) | . | . | . | . | . | . | / | /
COc1ccc(OCc2cc(C(=O)N(C)Cc3cc(C4CC4)n[nH]3)no2)c(Cl)c1 | . | . | . | . | . | . | / | /
CCCCc1cc(=O)oc2cc(C)cc(OCC(=O)N3CCC(C(=O)O)(c4ccccc4)CC3)c12 | . | . | . | . | . | . | / | /
COc1cccc2c1C1COC3C4CC(C(=O)O)C(C(C2)N13)N4C (stereo unspecified) | . | / | / | / | . | / | / | /
c1ccc(-c2cccc3[nH]cc(-c4ccccc4)c23)cc1 | . | / | / | / | / | / | / | /
CCC(=O)Oc1ccc2c(c1)O/C(=C\c1ccco1)C2=O | 51 | . | . | . | . | . | 478 | 467
CCc1ccc2nc3nc(C)cc(C)c3c(N)c2c1 | 32.2 | . | . | . | . | . | 32.4 | 40.3
COCc1cc(C)nc(SCC(=O)Nc2nc(C)cs2)c1C#N | 76.0 | . | . | . | . | . | 140.2 | 136.2
CCCCC(=O)Nc1ccc(N2CCN(c3ccc(F)cc3)CC2)cc1 | . | . | . | . | . | . | / | /
O=C1/C(=C/c2ccco2)Oc2c1ccc(O)c2CN1CCCCC1 | 14 | . | . | . | . | . | 67 | 73
SMILES | KLK7 zymogen act | Rce1 inhib | Yeast superoxide | T cell modulator | V-ATPase pH | beta cell repl | KLK7 act conf | EDANS interfere | others
Cc1cc(C)c2c(N)c(C(=O)NN3CC(=O)N(c4ccccc4F)CC3=O)sc2n1 | 111.6 | . | . | . | . | . | 39.7 | 41.8
Cc1ccccc1C(=O)NNC(=O)CCCCC(=O)NNC(=O)c1ccccc1C | . | . | . | . | . | . | / | /
CCc1cc(=O)oc2cc(C)cc(OCC(C)=O)c12 | 13 | . | . | . | . | . | . | 17
Cc1ccccc1Cn1nc(C)c(NC(=O)c2noc3c2CC(C(C)(C)C)CC3)c1C (stereo unspecified) | . | . | . | . | . | . | / | /
Oc1ccccc1C=Nc1ccccc1-c1nc2ccccc2[nH]1 | 77 | . | . | . | . | . | . | .
CCN1CCSc2ccc(C(=O)NCc3ccccc3F)cc21 | 30.7 | . | . | . | . | . | 50.0 | . | EDANS interf=.
C[C@H](O)[C@@H]1C(=O)N2CCc3c([nH]c4ccccc34)[C@@H]2C[C@@H]1N(C)Cc1ccc(Cl)cc1 | 52 | / | / | / | . | / | 13 | 13
CCCN(CCC)Cc1cc(=O)oc2ccccc12 | . | / | / | / | / | / | / | /
COc1ccc(O)c(C(c2c(C)[nH][nH]c2=O)c2c(C)[nH][nH]c2=O)c1 | . | . | . | . | . | . | / | /
CC1(C)Cc2c(c(N3CCOCC3)nc3sc(-c4ccc(C(=O)O)o4)c(N)c23)CO1 | 46.1 | . | . | . | . | . | 22.1 | 22.9
C[C@H](O)[C@@H]1C(=O)N2CCc3c([nH]c4ccccc34)[C@@H]2C[C@@H]1N(C)C(=O)NC1CCCCC1 | 36 | / | / | / | . | / | 26 | 21 | EDANS interf=8.4
CCOc1ccc(-c2cc(C(=O)N3CCN(C)CC3)c3ccccc3n2)cc1 | 30.7 | . | . | . | . | . | 49.0 | 33.3 | EDANS interf=.
CCN1CCN(c2cc3c(cc2F)c(=O)c(S(=O)(=O)c2ccccc2)cn3C)CC1 | 13 | . | . | . | . | . | . | .
CCc1c(C2(O)CCCCC2)[nH]c2cnccc12 | 70.0 | / | . | . | . | . | . | 16.5
CN(Cc1ccccc1)C(=O)CCC1CCN(C(=O)CC2=CCCCC2)CC1 | . | . | / | / | . | . | / | /
O=C(O)c1cc2cccc(S(=O)(=O)N3CCCCC3)c2cc1O | 21 | . | . | . | . | . | 85 | 88
CC1(c2cccc(Br)c2)NC(=O)N(CC(=O)Nc2cccnc2Cl)C1=O (stereo unspecified) | . | . | . | . | . | . | / | /
COCCCn1c(=N)c(C(N)=S)cc2c(=O)n3cccc(C)c3nc21 | 35 | . | . | . | . | . | 21 | 24
CCOC(OCC)P(=O)(CNC(c1ccccc1)(c1ccccc1)c1ccccc1)OCC (stereo unspecified) | . | / | / | / | / | / | / | /
O=C(COc1coc(CN2CCc3ccccc32)cc1=O)Nc1cccc(F)c1 | . | . | . | . | . | . | / | /
N#Cc1cc(C(=O)c2cc(F)ccc2O)cn(-c2nccs2)c1=O | 24.9 | . | . | . | . | . | 42.0 | 46.3
